The values that follow come from ChEMBL document CHEMBL3217676, “Homodimers of the Antiviral Abacavir as Modulators of P-glycoprotein Transport in Cell Culture: Probing Tether Length” (Medchemcomm, 2013).

Data set [1] addresses T1, ATP-dependent translocase ABCB1 (Homo sapiens, UniProt P08183). Nature of the data set: Inhibition of P-gp overexpressed in human 12D7-MDR cells assessed as inhibition of calcein-AM efflux after 30 mins by flow cytometry. The class given is cell-based. To be noted: for inhibition (INH): human, 0.5 h. In short, it runs like this:
(§1)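 12D7-MDR cells (RPMI 1640, 10% FBS, 37 °C, 5% CO2), 125,000 in suspension in BME with calcein-AM 0.25 µM or NBD-Aba 5 µM final, plus increasing inhibitor concentrations, 30 min at 37 °C, DMSO held at 1%. Controls: GF120918 1 µM (positive), 1% DMSO (negative). Cells resuspended in ice-cold PBS pH 7.4; FL1 flow cytometry, 10,000 cells per point; IC50 from mean fluorescence.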

Data set [2] addresses T1, ATP-dependent translocase ABCB1. The data set can be described thus: Inhibition of P-gp overexpressed in human 12D7-MDR cells assessed as inhibition of NBD-Aba efflux after 30 mins by flow cytometry. Format: cell-based. Particulars: for inhibition (INH): human, 0.5 h; call rule not given here. In short, it runs like this: as §1
Background: Flow cytometry measures light scatter and fluorescence of single cells or particles in a stream.

For data set [3] the target is unchanged. The data set can be described thus: Inhibition of P-gp in human CMEC/D3 cells assessed as inhibition of NBD-Aba efflux after 30 mins by flow cytometry. Format: cell-based. The gist of the method: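 hCMEC/D3 brain endothelial cells with endogenous P-gp, grown in supplemented EGM-2 on collagenated flasks. 125,000 cells in suspension in BME with NBD-Aba 5 µM final and increasing inhibitor concentrations, 30 min at 37 °C, 1% DMSO constant. GF120918 1 µM served as positive control. Cells resuspended in ice-cold PBS; FL1 flow cytometry on 10,000 cells; IC50 from mean fluorescence.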

Data set [4] has the same target. The data set can be described thus: Inhibition of P-gp in human MCF7/DX1 cells assessed as cellular accumulation of NBD-Aba at 20 uM by confocal laser microscopy. The class given is cell-based. To be noted: mcf7/dx1, 20 µM. The gist of the method:
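Confocal microscopy of MCF-7/DX1 cells given NBD-Aba 5 µM, with or without inhibitor at 20 µM.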

The target is the same in data set [5]. Nature of the data set: Displacement of [125I]-iodoarylazidoprazosin from human P-gp expressed in baculovirus-infected insect Sf9 cells incubated for 10 mins followed by UV light illumination for 20 mins by autoradiography. In short, it runs like this: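 Crude membranes (25 µg) from Sf9 cells infected with BV-MDR1 expressing human P-gp (72 h at 27 °C). Incubated 10 min at room temperature in the dark in 50 mM Tris-HCl pH 7.5 with 1 mM DTT and protease inhibitors, with [125I]-IAAP (~2200 Ci/mmol) and increasing inhibitor, then photo-crosslinked. Controls: 2.5% DMSO or GF120918 10 µM. Autoradiography and densitometry; values as percent of DMSO control, IC50 fitted.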
For orientation: Displacement assays read how much labelled ligand stays bound in the presence of the test substance.

Data set [6] deals with P-gp (ABCB1) (Homo sapiens, UniProt P08183). Nature of the data set: Ratio of inhibition of P-gp in human CMEC/D3 cells using NBD-Aba as substrate to inhibition of P-gp in human MCF7/DX1 cells using NBD-Aba as substrate. The class given is cell-based. To be noted: CMEC/D3 cells and MCF7/DX1 cells, probe NBD-Aba.
Data set [7] concerns the target T1, ATP-dependent translocase ABCB1. Nature of the data set: Ratio of inhibition of P-gp overexpressed in human 12D7-MDR cells using NBD-Aba as substrate to inhibition of P-gp in human MCF7/DX1 cells using NBD-Aba as substrate. The class given is cell-based.
The target is the same in data set [8]. Nature of the data set: Inhibition of P-gp in human MCF7/DX1 cells assessed as cellular accumulation of NBD-Aba after 30 mins by flow cytometry. Format: cell-based. To be noted: mcf7/dx1, 0.5 h. The gist of the method:
(§2)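 MCF-7/DX1 cells are maintained with 1 µM doxorubicin. 125,000 cells in BME, pretreated with substrate (BODIPY-prazosin 0.5 µM, NBD-Aba 5 µM or doxorubicin 3 µM final), then incubated with increasing inhibitor concentrations for 30 min at 37 °C in 1% DMSO. For doxorubicin, cells are re-pelleted and incubated a further 30 min in inhibitor-containing BME. Read-out: flow cytometry, FL1 for BODIPY-prazosin and NBD-Aba, FL2 (585/42) for doxorubicin; IC50 from mean fluorescence. GF120918 1 µM as positive control.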

For data set [9] the target is unchanged. Nature of the data set: Inhibition of P-gp in human MCF7/DX1 cells assessed as cellular accumulation of [3H]-daunomycin after 30 mins by scintillation counting analysis. Format: cell-based. Particulars: mcf7/dx1, 40 min, in the assay text read “40 mins” for “30 mins”. The gist of the method:
(§3)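 MCF-7/DX1 cells, 500,000 per well, seeded the day before and washed with ice-cold PBS. Incubated 40 min at 37 °C in BME with 5% calf serum, 0.25 µCi/mL [3H]-daunomycin and varying inhibitor concentrations; GF120918 1 µM as positive control. Cells washed, trypsinized 1 h at 37 °C, then scintillation counted. Counts normalized per 10,000 cells; IC50 from fitted concentration–response curves.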

For data set [10] the target is unchanged. The data set can be described thus: Inhibition of P-gp in human MCF7/DX1 cells assessed as cellular accumulation of doxorubicin after 30 mins by flow cytometry. Particulars: mcf7/dx1, 0.5 h. Format: cell-based. The gist of the method:
as §2

Data set [11] shares this target. The data set can be described thus: Inhibition of P-gp in human MCF7/DX1 cells assessed as cellular accumulation of BODIPY-prazosin after 30 mins by flow cytometry. Format: cell-based. To be noted: mcf7/dx1, 0.5 h. In short, it runs like this: as §2
Data set [12] has the same target. Nature of the data set: Inhibition of P-gp in human MCF7/DX1 cells assessed as cellular accumulation of NBD-Aba up to 100 uM after 30 mins by flow cytometry. The class given is cell-based. To be noted: mcf7/dx1, 0.5 h. The gist of the method: as §2
For data set [13] the target is unchanged. Nature of the data set: Inhibition of P-gp in human MCF7/DX1 cells assessed as cellular accumulation of [3H]-daunomycin up to 100 uM after 30 mins by scintillation counting analysis. Format: cell-based. To be noted: mcf7/dx1, 40 min, in the assay text read “40 mins” for “30 mins”. The gist of the method:
as §3

Data set [14] has the same target. Nature of the data set: Inhibition of P-gp in human MCF7/DX1 cells assessed as cellular accumulation of doxorubicin up to 100 uM after 30 mins by flow cytometry. Format: cell-based. Particulars: mcf7/dx1, 0.5 h. The gist of the method: as §2
The target is the same in data set [15]. Nature of the data set: Inhibition of P-gp in human MCF7/DX1 cells assessed as cellular accumulation of BODIPY-prazosin up to 100 uM after 30 mins by flow cytometry. The class given is cell-based. To be noted: mcf7/dx1, 0.5 h. The gist of the method: as §2

As usually defined, the IC50 is the midpoint of a concentration-inhibition curve.

Molecules are shown by their SMILES.

T1 sequence (P08183 whole entry): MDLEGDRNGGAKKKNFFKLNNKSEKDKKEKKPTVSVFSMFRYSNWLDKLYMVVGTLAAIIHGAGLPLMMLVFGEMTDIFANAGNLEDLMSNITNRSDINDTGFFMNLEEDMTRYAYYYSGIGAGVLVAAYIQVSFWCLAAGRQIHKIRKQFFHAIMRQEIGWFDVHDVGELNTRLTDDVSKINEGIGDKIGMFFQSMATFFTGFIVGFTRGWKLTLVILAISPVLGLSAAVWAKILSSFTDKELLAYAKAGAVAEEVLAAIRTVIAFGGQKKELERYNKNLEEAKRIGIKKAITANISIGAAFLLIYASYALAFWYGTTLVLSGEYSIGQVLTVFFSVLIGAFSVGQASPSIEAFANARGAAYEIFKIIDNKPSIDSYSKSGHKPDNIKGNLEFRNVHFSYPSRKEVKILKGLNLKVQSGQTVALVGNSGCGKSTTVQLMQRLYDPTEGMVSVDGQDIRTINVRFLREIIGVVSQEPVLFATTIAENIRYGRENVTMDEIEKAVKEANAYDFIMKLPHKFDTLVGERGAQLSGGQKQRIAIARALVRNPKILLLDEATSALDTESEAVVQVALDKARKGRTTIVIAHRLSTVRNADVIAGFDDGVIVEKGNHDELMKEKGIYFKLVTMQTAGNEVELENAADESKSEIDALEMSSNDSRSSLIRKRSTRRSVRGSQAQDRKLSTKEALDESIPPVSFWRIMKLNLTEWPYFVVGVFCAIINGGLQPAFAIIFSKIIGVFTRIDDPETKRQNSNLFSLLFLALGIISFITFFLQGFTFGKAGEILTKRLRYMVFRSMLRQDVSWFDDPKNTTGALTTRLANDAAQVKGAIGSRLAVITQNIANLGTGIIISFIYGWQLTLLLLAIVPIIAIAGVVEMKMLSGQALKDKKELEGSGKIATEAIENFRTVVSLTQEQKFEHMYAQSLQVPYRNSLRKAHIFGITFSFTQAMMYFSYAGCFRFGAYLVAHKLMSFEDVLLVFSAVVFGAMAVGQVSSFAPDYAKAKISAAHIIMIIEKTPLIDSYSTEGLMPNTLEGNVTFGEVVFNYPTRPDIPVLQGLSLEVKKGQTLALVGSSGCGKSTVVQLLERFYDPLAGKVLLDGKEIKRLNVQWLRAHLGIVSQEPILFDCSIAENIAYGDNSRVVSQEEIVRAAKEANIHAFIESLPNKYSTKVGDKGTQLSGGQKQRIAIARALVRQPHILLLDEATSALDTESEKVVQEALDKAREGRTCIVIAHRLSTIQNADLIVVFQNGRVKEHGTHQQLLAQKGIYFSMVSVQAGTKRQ
Chain of P-gp (ABCB1) (P08183 whole entry): as above

With `Nc1nc(NC2CC2)c2ncn([C@H]3C=C[C@@H](COC(=O)CCC(=O)OC[C@@H]4C=C[C@H](n5cnc6c(NC7CC7)nc(N)nc65)C4)C3)c2n1`, in [1], the IC50 is 50000 nM and the “inhibition (INH)” value was “Dose-dependent effect”.
With `Nc1nc(NC2CC2)c2ncn([C@H]3C=C[C@@H](COC(=O)CCCCCC(=O)OC[C@@H]4C=C[C@H](n5cnc6c(NC7CC7)nc(N)nc65)C4)C3)c2n1`, the values for the IC50 in [2], in [1] and in [3] were 10500 nM, 7700 nM and 4100 nM, respectively. Moreover, the “inhibition (INH)” value in [2] and in data set [1] was “Dose-dependent effect” throughout.
`Nc1nc(NC2CC2)c2ncn([C@H]3C=C[C@@H](COC(=O)CCCCCCCC(=O)OC[C@@H]4C=C[C@H](n5cnc6c(NC7CC7)nc(N)nc65)C4)C3)c2n1`: the figures for the IC50 in data set [2], in data set [1] and in data set [3] were 2600 nM, 2600 nM and 3800 nM, respectively. Moreover, the “inhibition (INH)” value in data set [2] and in data set [1] was “Dose-dependent effect” each time.
For the molecule `Nc1nc(NC2CC2)c2ncn([C@H]3C=C[C@@H](COC(=O)CCCCCCCCC(=O)OC[C@@H]4C=C[C@H](n5cnc6c(NC7CC7)nc(N)nc65)C4)C3)c2n1`, the IC50 in data set [2] is 2100 nM; in data set [1] it was 2300 nM; in [5], 240 nM; in data set [3], 3600 nM. For the same molecule, the “inhibition (INH)” value in data set [2] is reported as “Dose-dependent effect”; in data set [1], “Dose-dependent effect”; in [4] it was “Active”; in [5] (human, sf9, 10 min), “Dose-dependent effect”. Besides, the selectivity ratio in data set [6] was 3. In addition, in [7], the Ratio turned out to be 6. For the same molecule, the INH in data set [8] was 11.8 µM; in data set [9], 9.2 µM; in [10], 12.8 µM; in data set [11], 5.1 µM.
Turning to `Nc1nc(NC2CC2)c2ncn([C@H]3C=C[C@@H](COC(=O)CCCCCCCCCCC(=O)OC[C@@H]4C=C[C@H](n5cnc6c(NC7CC7)nc(N)nc65)C4)C3)c2n1`, the IC50 is 1800 nM in data set [2], 1400 nM in data set [1] and 1100 nM in data set [3]. The “inhibition (INH)” value in [2] and in data set [1] was “Dose-dependent effect” throughout.
For `Nc1nc(NC2CC2)c2ncn([C@H]3C=C[C@@H](CO)C3)c2n1` [ABACAVIR], the IC50 in [2], in [1] and in data set [3] was greater than 500000 nM each time. In addition, the “inhibition (INH)” value in data set [12], in [13], in data set [14] and in data set [15] was “Not Active” in each case.
